Measurements published in ChEMBL document CHEMBL1131010, “Inhibition of human neutrophil elastase. 4. Design, synthesis, X-ray crystallographic analysis, and structure-activity relationships for a series of P2-modified, orally active peptidyl pentafluoroethyl ketones” (J Med Chem, 1998).

Columns and labels:
Format in all cases: functional, Cricetulus griseus
[1] = system: Cricetinae gen. sp.; test: In vivo HNE inhibitory activity of lung hemorrhage in 6-8 hamsters; parameters: concentration or dose not given beside the values
How it was run: (§1)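 Hamsters dosed orally at 1, 1.5, 2 or 4 h before intratracheal instillation of HNE (25 µg). Animals were killed 1 h after HNE and lungs lavaged with saline. BAL hemoglobin was read spectrophotometrically at 536-546 nm. % inhibition of hemorrhage is relative to vehicle-treated animals, given as mean ± SEM of 6-8 hamsters, with p < 0.05 as significance.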

[2] = system: Cricetinae gen. sp.; test: In vivo percent inhibition of lung hemorrhage in 6-8 hamsters administration of 25 mg/kg 2 hr before intratracheal instillation of HNE (25 ug); how it was run: as §1
[3] = system: Cricetinae gen. sp.; test: In vivo percent inhibition of lung hemorrhage in 6-8 hamsters administration of 25 mg/kg 4 hr before intratracheal instillation of HNE (25 ug); how it was run: as §1
[4] = system: Cricetinae gen. sp.; test: In vivo percent inhibition of lung hemorrhage in 6-8 hamsters administration of 25 mg/kg 1 hour before intratracheal instillation of HNE (25 ug); how it was run: as §1
[5] = system: Cricetinae gen. sp.; test: In vivo percent inhibition of lung hemorrhage in 6-8 hamsters administration of 25 mg/kg 2 hours before intratracheal instillation of HNE (25 ug); how it was run: as §1
[6] = system: Cricetinae gen. sp.; test: In vivo percent inhibition of lung hemorrhage in 6-8 hamsters after administration of 25 mg/kg 1 hr before intratracheal instillation of HNE (25 ug); how it was run: as §1
[7] = system: Cricetinae gen. sp.; test: In vivo percent inhibition of lung hemorrhage in 6-8 hamsters administration of 25 mg/kg 1 hr before intratracheal instillation of HNE (25 ug); how it was run: as §1

| SMILES | Inhibition [1] [%] | further results |
| --- | --- | --- |
| CC(=O)OC1CC(C(=O)NC(C(=O)C(F)(F)C(F)(F)F)C(C)C)N(C(=O)[C@@H](NC(=O)c2ccc(C(=O)N3CCOCC3)cc2)C(C)C)C1 (stereo not given in full) | 0 | inhibition in vivo at 25 mg/kg [2]: 0%; inhibition in vivo at 25 mg/kg [3]: 0% |
| CC(C)C(NC(=O)[C@@H]1CCCN1C(=O)[C@@H](NC(=O)c1ccc(C(=O)N2CCOCC2)cc1)C(C)C)C(=O)C(F)(F)C(F)(F)C(F)(F)F (stereo not given in full) | 47 | inhibition in vivo at 25 mg/kg [4]: 30%; inhibition in vivo at 25 mg/kg [5]: 25% |
| CC(C)C(NC(=O)[C@@H]1CCCN1C(=O)[C@@H](NC(=O)c1ccc(C(=O)N2CCOCC2)cc1)C(C)C)C(=O)C(F)(F)C(F)(F)F (stereo not given in full) | 74 | – |
| CC(C)C(NC(=O)C1CC(O)CN1C(=O)[C@@H](NC(=O)c1ccc(C(=O)N2CCOCC2)cc1)C(C)C)C(=O)C(F)(F)C(F)(F)F (stereo not given in full) | 0 | – |
| CC(C)C(NC(=O)[C@H]1CCN1C(=O)[C@@H](NC(=O)c1ccc(C(=O)N2CCOCC2)cc1)C(C)C)C(=O)C(F)(F)C(F)(F)F (stereo not given in full) | 79 | inhibition in vivo at 25 mg/kg [6]: 57% |
| CC(C)C(NC(=O)[C@H]1CC(OCc2ccccc2)CN1C(=O)[C@@H](NC(=O)c1ccc(C(=O)N2CCOCC2)cc1)C(C)C)C(=O)C(F)(F)C(F)(F)F (stereo not given in full) | 7 | – |
| CC(C)C(NC(=O)[C@@H]1CSCN1C(=O)[C@@H](NC(=O)c1ccc(C(=O)N2CCOCC2)cc1)C(C)C)C(=O)C(F)(F)C(F)(F)F (stereo not given in full) | 0 | – |
| CC(C)C(NC(=O)C1CCCCN1C(=O)[C@@H](NC(=O)c1ccc(C(=O)N2CCOCC2)cc1)C(C)C)C(=O)C(F)(F)C(F)(F)F (stereo not given in full) | 54 | inhibition in vivo at 25 mg/kg [7]: 43%; inhibition in vivo at 25 mg/kg [2]: 39% |
